As usually defined, the IC50 is the concentration at which inhibition is half-maximal. The term inhibition denotes the share of the control response that was lost under treatment. As a reminder, the Kd is the concentration at which binding is half-saturated.

One test concerns MDA-MB-231. The test is described as follows: Cytotoxicity against human ER-negative MDA-MB-231 cells assessed as cell viability after 72 hrs. The format is functional, cell-based. The settings on record: MDA-MB-231, 72 h. In a few lines: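 MDA-MB-231 (ER-negative) kept in DMEM + 10% FBS at 37 °C, 5% CO2. Seeded at 5000 cells/well and left overnight, then exposed for 72 h to a range of compound concentrations in serum-free DMEM (final DMSO 0.1%). Viability read by ATPlite one-step luminescence, four replicates. IC50 obtained by curve fitting.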

Test [1] has as its target T1, E3 ubiquitin-protein ligase XIAP (Homo sapiens, UniProt P98170). The test is described as follows: Inhibition of XIAP-Bir3 domain at 100 uM by TR-FRET assay. In a few lines:
(§1)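 TR-FRET displacement. BIR3 protein (10 nM) and biotin-lc-GGIPVA SMAC peptide (10 nM) mixed with compound in DMSO, 1 h at 4 °C. Eu-antibody conjugate (5 nM) and APC-streptavidin (2 nM) then added, incubated overnight at 4 °C. Excitation 340 nm, emission 665 nm. Screen at 100, 10, 1 and 0.1 μM; actives run as 6–7-point dilutions in duplicate.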
For orientation: In TR-FRET formats the signal depends on donor and acceptor labels being close together.

The target of test [2] is T1, E3 ubiquitin-protein ligase XIAP. The test is described as follows: Inhibition of XIAP-Bir3 domain at 10 uM by TR-FRET assay. Put shortly: as §1
For test [3] the target is unchanged. The test is described as follows: Inhibition of XIAP by FRET assay. Put shortly:
as §1

For the next test, the system named is RPMI-8226. The test is described as follows: Cytotoxicity against human RPMI8226 cells assessed as cell viability. It is filed as functional, cell-based.
The next test has as its system Jurkat. The test is described as follows: Cytotoxicity against human Jurkat cells assessed as cell viability. It is filed as functional, cell-based.
Test [4] has as its target T1, E3 ubiquitin-protein ligase XIAP. Put plainly: Inhibition of XIAP by FP assay.
For test [5] the target is unchanged. The test is described as follows: Inhibition of XIAP-Bir3 domain by calorimetric titration assay. Put shortly:
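ITC at 25 °C. Purified XIAP BIR3 (100 μM) in the cell, compound (1 mM) in the syringe, both in degassed PBS pH 7.4. Blank-subtracted, normalized heats fitted to a single-site model; Kd taken as 1/Ka.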

For test [6] the target is unchanged. Put plainly: Inhibition of XIAP-Bir3 domain by NMR titration. In a few lines:
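NMR Kd. 1H chemical-shift changes of resolved BIR3 resonances (BIR3 at 100 μM) followed across ligand concentrations, at least six points. Kd from a nonlinear least-squares fit of fractional bound population versus total ligand, single-site model. 2D [15N,1H]HSQC acquired at 300 K.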

Structures are written as SMILES.

T1 sequence (P98170 whole entry, the tested form may be a part): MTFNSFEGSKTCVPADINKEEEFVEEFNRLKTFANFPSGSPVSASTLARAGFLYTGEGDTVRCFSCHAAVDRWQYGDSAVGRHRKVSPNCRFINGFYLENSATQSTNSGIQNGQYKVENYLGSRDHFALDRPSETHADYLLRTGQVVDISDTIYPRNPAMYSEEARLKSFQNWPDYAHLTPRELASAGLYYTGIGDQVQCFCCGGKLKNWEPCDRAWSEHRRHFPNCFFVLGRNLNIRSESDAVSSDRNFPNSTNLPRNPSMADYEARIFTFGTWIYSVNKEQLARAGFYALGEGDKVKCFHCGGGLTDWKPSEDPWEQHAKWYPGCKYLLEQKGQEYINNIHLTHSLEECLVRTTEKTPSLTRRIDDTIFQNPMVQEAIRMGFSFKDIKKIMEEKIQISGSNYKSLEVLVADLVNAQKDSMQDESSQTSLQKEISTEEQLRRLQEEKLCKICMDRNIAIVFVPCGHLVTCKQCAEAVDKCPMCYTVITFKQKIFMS

As to `CC(C)[C@H](NC(=O)[C@H](C)N)C(=O)N1C(C(=O)NC(c2ccccc2)c2ccccc2)CSC1(C)C` (stereo in doubt; 9) [listing 1 of 2 here], the IC50 in the test with MDA-MB-231 is > 50 µM.

In the case of `CC(C)[C@H](NC(=O)[C@H](C)N)C(=O)N1CCN(Cc2ccccc2)CC1C(=O)NC(c1ccccc1)c1ccccc1` (stereo partly specified), the 50% inhibitory concentration (IC50) with MDA-MB-231 is 31 µM.

Regarding `CC(C)[C@H](NC(=O)[C@H](C)N)C(=O)N1CCCN(C2CCCCC2)CC1C(=O)NC(c1ccccc1)c1ccccc1` (stereo partly specified), the values for the inhibition in test [1] and in [2] were 82.5% and 15.6%, respectively. Also, the IC50 with MDA-MB-231 was > 50 µM.

Take `CN[C@@H](C)C(=O)N[C@H](C(=O)N1CC[C@H]2CN(CCc3ccccc3)CC[C@H]21)C1CCCCC1`: the IC50 turned out to be 0.28 µM in [3] and 30 µM with RPMI-8226.

With `COc1ccc(CCN2CCC[C@H]2CN(C(=O)Nc2ccccc2)[C@@H](CNC(=O)Nc2ccccc2)CC2CCCCC2)cc1`, in the test on Jurkat, the IC50 was 5 µM.

For the molecule `CC(C)C(NC(=O)[C@H](C)N)c1nc(C(=O)NCc2ccccc2)c(-c2ccccc2)s1` (stereo partly specified), the inhibition worked out at 97.2% in test [1] and 58% in test [2]. The IC50 with MDA-MB-231 is > 50 µM.

On to `CC(C)[C@H](NC(=O)[C@H](C)N)C(=O)N1C(C(=O)NC(c2ccccc2)c2ccccc2)CSC1(C)C` (stereo in doubt; 9) [listing 2 of 2 here], for which the inhibition in test [1] is 83.2%; in test [2] it was 15.8%.

As for `CN[C@@H](C)C(=O)NC1CCC[C@H]2SC[C@@H](C(=O)Nc3cc(C)nn3-c3ccccc3)N2C1=O` (stereo partly specified), in the test with MDA-MB-231, the half-inhibitory concentration (IC50) amounted to 2 µM.

Molecule `CN[C@@H](C)C(=O)NC1CCC[C@H]2[C@@H](Cc3ccccc3)C[C@@H](C(=O)N[C@@H]3CCCc4ccccc43)N2C1=O` (stereo partly specified) returned an equilibrium dissociation constant (Kd) in test [4] of 0.031 µM. For the same molecule, the IC50 in the test with MDA-MB-231 amounted to 0.026 µM.

Turning to `CC(C)[C@H](NC(=O)[C@H](C)N)C(O)c1nnnn1CCc1ccccc1` (stereo partly specified), the inhibition in [1] was 20.7%; in [2], 15%. Also, the IC50 in the test with MDA-MB-231 is > 50 µM.

As for `CC(C)[C@H](NC(=O)[C@H](C)N)C(=O)N1C(C(=O)NC(c2ccccc2)c2ccccc2)CSC1(C)C` (single isomer, unassigned; diastereomer A), the inhibition came to 97.1% in [1] and 67.4% in test [2].

Consider `CC(C)[C@H](NC(=O)[C@H](C)N)C(=O)N1C(C(=O)NC(c2ccccc2)c2ccccc2)CSC1(C)C` (stereo in doubt), for which the inhibition is 83.6% in [1] and 16.7% in test [2].

As to `CC(C)C(NC(=O)[C@H](C)N)c1nc(C(=O)NCc2ccccc2)cs1` (stereo partly specified), the inhibition in [1] turned out to be 23.4%; in test [2] it was 19.9%. Moreover, the IC50 with MDA-MB-231 was > 50 µM.

As to `CCN1CCN(C(=O)[C@@H](NC(=O)[C@H](C)N)C(C)C)C(C(=O)NC(c2ccccc2)c2ccccc2)C1` (stereo partly specified), the Kd was found to be 21.6 µM in test [5] and 27.7 µM in [6]. The inhibition stood at 96.9% in [1] and 77.2% in [2]. Further, the IC50 in the test on MDA-MB-231 was > 50 µM.

For the origin of these results see ChEMBL document CHEMBL1671818, “Screening multicomponent reactions for X-linked inhibitor of apoptosis-baculoviral inhibitor of apoptosis protein repeats domain binder” (J Med Chem, 2011).
